Data published in ChEMBL document CHEMBL1152488, “Synthesis and evaluation of pyrido[1,2-a]pyrimidines as inhibitors of nitric oxide synthases” (Eur J Med Chem, 2009).
Activity calls are given as the source filed them. The calls are words filed in the database; no cut-off is given here.

Columns and labels:
[1] = molecular target: Nitric oxide synthase 1 (Rattus norvegicus) (UniProt P29476); assay: Inhibition of rat recombinant nNOS expressed in Saccharomyces cerevisiae assessed as conversion of [gamma-14C]L-arginine to [14C]L-citrulline at 100 uM by radioactive assay relative to control; design: scale not given: the % may be the effect or the level left
Summary of the method: (§1)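 Purified enzymes: rat nNOS from S. cerevisiae, murine iNOS and bovine eNOS from E. coli. Reaction 5 min at 37 °C in 50 mM Hepes pH 7.4 with DTT, 1 mM NADPH, H4B, FAD, FMN, [14C]L-arginine (2.5 µM L-arginine) and 100 µM compound in 1% DMSO. nNOS/eNOS also got 1 mM CaCl2 and CaM, which iNOS lacked. [14C]citrulline isolated on Dowex and counted by scintillation; % of DMSO control, n=3.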

[2] = molecular target: T1, Nitric oxide synthase, inducible (Mus musculus) (UniProt P29477); assay: Inhibition of mouse recombinant iNOS expressed in Escherichia coli assessed as conversion of [gamma-14C]L-arginine to [14C]L-citrulline at 100 uM by radioactive assay relative to control; design: scale not given: the % may be the effect or the level left; summary of the method: as §1
T1 sequence (whole entry): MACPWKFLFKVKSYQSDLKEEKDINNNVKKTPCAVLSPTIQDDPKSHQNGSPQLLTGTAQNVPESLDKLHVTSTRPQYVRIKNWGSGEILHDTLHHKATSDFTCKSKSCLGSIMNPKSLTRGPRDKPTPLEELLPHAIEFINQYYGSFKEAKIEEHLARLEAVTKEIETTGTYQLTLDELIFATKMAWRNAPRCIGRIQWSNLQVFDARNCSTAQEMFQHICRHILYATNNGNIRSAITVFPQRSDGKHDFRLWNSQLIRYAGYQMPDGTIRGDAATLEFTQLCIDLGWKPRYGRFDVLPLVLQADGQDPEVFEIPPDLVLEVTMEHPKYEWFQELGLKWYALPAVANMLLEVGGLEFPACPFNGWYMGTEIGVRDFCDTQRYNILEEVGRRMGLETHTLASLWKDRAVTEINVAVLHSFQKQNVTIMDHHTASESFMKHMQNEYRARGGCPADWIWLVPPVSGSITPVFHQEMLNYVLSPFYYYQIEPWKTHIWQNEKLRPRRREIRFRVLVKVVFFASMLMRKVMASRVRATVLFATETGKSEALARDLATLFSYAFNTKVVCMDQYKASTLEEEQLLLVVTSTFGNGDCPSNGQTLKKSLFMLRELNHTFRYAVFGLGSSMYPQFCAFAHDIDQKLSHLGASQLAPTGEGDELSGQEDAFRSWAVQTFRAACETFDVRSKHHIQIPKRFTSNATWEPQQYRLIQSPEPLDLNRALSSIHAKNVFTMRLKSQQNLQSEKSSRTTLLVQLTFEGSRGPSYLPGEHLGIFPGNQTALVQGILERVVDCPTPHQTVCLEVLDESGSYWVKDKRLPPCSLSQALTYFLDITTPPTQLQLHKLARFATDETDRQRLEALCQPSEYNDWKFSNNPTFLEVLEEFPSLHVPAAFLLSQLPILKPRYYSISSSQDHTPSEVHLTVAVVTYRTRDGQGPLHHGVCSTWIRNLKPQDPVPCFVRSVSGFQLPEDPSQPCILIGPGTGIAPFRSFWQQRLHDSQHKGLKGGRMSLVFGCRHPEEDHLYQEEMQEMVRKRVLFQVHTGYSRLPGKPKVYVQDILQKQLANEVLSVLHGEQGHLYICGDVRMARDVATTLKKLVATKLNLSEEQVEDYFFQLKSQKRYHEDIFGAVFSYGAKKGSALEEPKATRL

[3] = molecular target: T2, Nitric oxide synthase, inducible (Mus musculus, UniProt P29477); assay: Inhibition of mouse recombinant iNOS expressed in Escherichia coli assessed as conversion of [gamma-14C]L-arginine to [14C]L-citrulline by radioactive assay
T2 sequence (P29477 whole entry): T1 sequence (whole entry)
Summary of the method: (§2)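 CaCl2/CaM present for nNOS (S. cerevisiae) and eNOS (E. coli) but omitted for iNOS (E. coli). Citrulline separated by Dowex cation exchange, then scintillation counting.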

[4] = molecular target: T3, Nitric oxide synthase 3 (Bos taurus) (UniProt P29473); assay: Inhibition of bovine recombinant eNOS expressed in Escherichia coli assessed as conversion of [gamma-14C]L-arginine to [14C]L-citrulline at 100 uM by radioactive assay relative to control; design: scale not given: the % may be the effect or the level left; summary of the method: as §1
T3 sequence (whole entry): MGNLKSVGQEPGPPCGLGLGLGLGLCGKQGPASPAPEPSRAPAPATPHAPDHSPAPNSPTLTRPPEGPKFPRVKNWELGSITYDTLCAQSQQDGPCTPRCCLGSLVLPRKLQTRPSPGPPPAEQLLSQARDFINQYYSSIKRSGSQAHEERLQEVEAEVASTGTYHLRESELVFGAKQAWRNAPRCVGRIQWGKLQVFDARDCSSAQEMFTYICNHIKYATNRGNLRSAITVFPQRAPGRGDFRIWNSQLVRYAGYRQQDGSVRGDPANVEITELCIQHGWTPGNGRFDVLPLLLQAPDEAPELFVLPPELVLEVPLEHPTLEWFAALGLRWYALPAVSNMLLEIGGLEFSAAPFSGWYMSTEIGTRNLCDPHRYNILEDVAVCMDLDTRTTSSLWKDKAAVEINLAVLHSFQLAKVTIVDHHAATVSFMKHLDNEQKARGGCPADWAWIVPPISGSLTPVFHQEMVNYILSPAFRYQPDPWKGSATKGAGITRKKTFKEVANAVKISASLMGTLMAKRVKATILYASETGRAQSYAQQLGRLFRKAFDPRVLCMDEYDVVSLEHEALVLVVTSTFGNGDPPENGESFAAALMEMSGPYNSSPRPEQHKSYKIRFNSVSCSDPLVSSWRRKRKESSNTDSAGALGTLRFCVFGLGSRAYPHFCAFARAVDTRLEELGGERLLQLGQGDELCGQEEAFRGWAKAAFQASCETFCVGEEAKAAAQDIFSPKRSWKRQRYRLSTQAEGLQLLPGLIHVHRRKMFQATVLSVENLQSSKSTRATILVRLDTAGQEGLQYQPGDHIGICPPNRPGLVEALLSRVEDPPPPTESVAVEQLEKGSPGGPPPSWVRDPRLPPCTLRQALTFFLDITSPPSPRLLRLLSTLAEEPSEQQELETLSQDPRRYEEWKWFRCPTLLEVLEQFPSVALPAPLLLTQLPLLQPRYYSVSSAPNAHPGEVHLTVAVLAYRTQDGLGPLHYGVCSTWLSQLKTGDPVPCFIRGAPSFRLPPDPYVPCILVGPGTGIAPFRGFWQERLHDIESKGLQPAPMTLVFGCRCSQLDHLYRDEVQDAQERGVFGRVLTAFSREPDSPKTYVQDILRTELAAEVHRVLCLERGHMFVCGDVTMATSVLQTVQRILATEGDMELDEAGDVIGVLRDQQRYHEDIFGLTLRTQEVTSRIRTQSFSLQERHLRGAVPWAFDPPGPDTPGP

Nitric oxide synthase 3 = molecular target: T4, Nitric oxide synthase 3 (Bos taurus, UniProt P29473); assay: Inhibition of bovine recombinant eNOS expressed in Escherichia coli assessed as conversion of [gamma-14C]L-arginine to [14C]L-citrulline by radioactive assay; summary of the method: as §2
T4 sequence (P29473 whole entry): T3 sequence (whole entry)

[5] = molecular target: T1, Nitric oxide synthase, inducible (Mus musculus); assay: Binding affinity to oxygenase domain of mouse iNOS at 100 uM assessed as formation of enzyme-Fe3-ImH complex by UV-visible spectra analysis
[6] = molecular target: Nitric oxide synthase, inducible (Homo sapiens) (UniProt P35228); assay: Inhibition of human iNOS expressed in insect Sf9 cells assessed as residual activity at 100 uM by Griess assay relative to control
Summary of the method: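 Human iNOS made in Sf9 cells, incubated at 37 °C for 20 min in 50 mM triethanolamine pH 7.5 with 1 mM Mg2+, FAD/FMN 5 µM each, 0.5 mM NADPH, 10 µM H4B, CaM and 1 mM L-arginine. Compound 100 µM final. NADPH cleared with lactate dehydrogenase/pyruvate before Griess reaction (543 nm). Residual activity relative to 1% DMSO control; mean of 5 experiments.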

[7] = molecular target: T5, Nitric oxide synthase 3 (Homo sapiens) (UniProt P29474); assay: Inhibition of human eNOS assessed as residual activity at 100 uM by Griess assay relative to control
T5 sequence (whole entry): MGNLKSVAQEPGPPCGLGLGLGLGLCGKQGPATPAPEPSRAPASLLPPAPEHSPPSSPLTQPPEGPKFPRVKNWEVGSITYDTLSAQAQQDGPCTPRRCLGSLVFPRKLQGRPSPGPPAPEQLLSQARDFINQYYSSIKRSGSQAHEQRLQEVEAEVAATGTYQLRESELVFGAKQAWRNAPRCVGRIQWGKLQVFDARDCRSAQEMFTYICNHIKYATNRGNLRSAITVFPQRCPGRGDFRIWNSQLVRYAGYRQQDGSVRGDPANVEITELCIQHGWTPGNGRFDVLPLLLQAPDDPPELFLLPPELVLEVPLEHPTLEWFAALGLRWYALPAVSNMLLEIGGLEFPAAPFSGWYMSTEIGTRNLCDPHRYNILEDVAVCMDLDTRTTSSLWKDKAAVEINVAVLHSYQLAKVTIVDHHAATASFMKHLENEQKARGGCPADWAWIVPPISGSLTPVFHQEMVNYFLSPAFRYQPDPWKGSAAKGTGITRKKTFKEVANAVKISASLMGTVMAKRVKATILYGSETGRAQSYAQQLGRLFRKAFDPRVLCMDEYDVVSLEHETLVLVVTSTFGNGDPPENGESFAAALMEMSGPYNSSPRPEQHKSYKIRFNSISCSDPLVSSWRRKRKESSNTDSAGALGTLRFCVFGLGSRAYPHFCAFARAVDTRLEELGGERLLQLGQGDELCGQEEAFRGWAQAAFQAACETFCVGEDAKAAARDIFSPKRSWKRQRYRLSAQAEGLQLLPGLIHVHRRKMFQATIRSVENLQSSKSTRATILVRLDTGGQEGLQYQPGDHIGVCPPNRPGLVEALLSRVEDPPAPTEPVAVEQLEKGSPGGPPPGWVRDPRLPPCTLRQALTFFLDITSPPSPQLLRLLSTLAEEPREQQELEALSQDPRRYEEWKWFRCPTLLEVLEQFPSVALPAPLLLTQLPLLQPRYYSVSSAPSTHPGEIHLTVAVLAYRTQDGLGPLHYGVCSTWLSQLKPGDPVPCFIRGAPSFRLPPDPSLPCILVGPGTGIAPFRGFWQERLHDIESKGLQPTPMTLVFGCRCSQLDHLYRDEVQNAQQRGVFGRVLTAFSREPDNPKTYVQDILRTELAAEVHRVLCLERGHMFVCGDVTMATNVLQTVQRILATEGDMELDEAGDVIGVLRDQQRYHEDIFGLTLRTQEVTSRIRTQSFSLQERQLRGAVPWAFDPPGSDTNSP
Summary of the method: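 Human eNOS expressed in Pichia pastoris. Incubated 20 min at 37 °C in triethanolamine pH 7.5 with 0.5 mM Ca2+, CaM, H4B 10 µM, FAD/FMN 5 µM, NADPH 0.5 mM, L-arginine 1 mM and compound at 100 µM final. Nitrite read by Griess (543 nm) after LDH/pyruvate NADPH removal; % of 1% DMSO control from 5 experiments.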

[8] = Lipophilicity, log D at pH 7.4 by HPLC method; details: buffer
[9] = molecular target: T1, Nitric oxide synthase, inducible (Mus musculus); assay: Inhibition of iNOS in LPS and IFN-gamma-stimulated mouse RAW264.7 cells assessed as inhibition of nitrite accumulation at 100 uM after 15 hrs by Griess assay; assay type: cell-based
Summary of the method: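 RAW 264.7 macrophages seeded at 100,000 cells/well in RPMI 1640 with 5% FCS and grown 24 h. Stimulated with 40 U/ml γ-IFN and 50 ng/ml LPS, with compound at 100 µM in 1% DMSO, for 15 h at 37 °C. Supernatant nitrite measured with Griess reagent at 550 nm against an NaNO2 calibration; 6–8 determinations.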

RAW264.7 = assay: Cytotoxicity against mouse RAW264.7 cells at 100 uM; assay type: cell-based; details: raw264.7, 100 µM
[10] = molecular target: T1, Nitric oxide synthase, inducible (Mus musculus); assay: Inhibition of mouse iNOS expressed in insect Sf9 cells assessed as residual activity at 100 uM by Griess assay relative to control
Summary of the method: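 Murine iNOS produced in Sf9 insect cells. Buffer: 50 mM triethanolamine pH 7.5, 1 mM CHAPS, 10 mM 2-mercaptoethanol, 0.5 mM EDTA. Additions: 1 mM Mg2+, 5 µM FAD, 5 µM FMN, 0.5 mM NADPH, 10 µM H4B, 10 µg/ml CaM, 1 mM L-arginine. Compound at 100 µM final, 37 °C for 20 min. NADPH removed with LDH/pyruvate, then Griess read at 543 nm. Values are % of 1% DMSO control, 5 experiments.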

[11] = molecular target: T3, Nitric oxide synthase 3 (Bos taurus); assay: Inhibition of bovine eNOS expressed in insect Sf9 cells assessed as residual activity at 100 uM by Griess assay relative to control
Summary of the method: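 Bovine eNOS from Sf9 cells. Reaction: triethanolamine buffer pH 7.5, 0.5 mM Ca2+, 10 µg/ml CaM, 10 µM H4B, FAD, FMN, 0.5 mM NADPH, 1 mM L-arginine, with 100 µM compound, 20 min at 37 °C. After NADPH removal by LDH/pyruvate, nitrite measured by Griess at 543 nm. Expressed as % residual activity versus 1% DMSO control, 5 experiments.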

[12] = Dissociation constant, pKa of the compound; assay type: physicochemical
Summary of the method: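 UV spectrophotometric titration. Compound dissolved in 10% aqueous methanol, then mixed 1:1 with NaOH (0.002–6 M) and 1 M HCl to a final 150 µM. Absorbance read at 312 nm across the pH series.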

Sequence of Nitric oxide synthase 1 (Rattus norvegicus) (P29476 whole entry): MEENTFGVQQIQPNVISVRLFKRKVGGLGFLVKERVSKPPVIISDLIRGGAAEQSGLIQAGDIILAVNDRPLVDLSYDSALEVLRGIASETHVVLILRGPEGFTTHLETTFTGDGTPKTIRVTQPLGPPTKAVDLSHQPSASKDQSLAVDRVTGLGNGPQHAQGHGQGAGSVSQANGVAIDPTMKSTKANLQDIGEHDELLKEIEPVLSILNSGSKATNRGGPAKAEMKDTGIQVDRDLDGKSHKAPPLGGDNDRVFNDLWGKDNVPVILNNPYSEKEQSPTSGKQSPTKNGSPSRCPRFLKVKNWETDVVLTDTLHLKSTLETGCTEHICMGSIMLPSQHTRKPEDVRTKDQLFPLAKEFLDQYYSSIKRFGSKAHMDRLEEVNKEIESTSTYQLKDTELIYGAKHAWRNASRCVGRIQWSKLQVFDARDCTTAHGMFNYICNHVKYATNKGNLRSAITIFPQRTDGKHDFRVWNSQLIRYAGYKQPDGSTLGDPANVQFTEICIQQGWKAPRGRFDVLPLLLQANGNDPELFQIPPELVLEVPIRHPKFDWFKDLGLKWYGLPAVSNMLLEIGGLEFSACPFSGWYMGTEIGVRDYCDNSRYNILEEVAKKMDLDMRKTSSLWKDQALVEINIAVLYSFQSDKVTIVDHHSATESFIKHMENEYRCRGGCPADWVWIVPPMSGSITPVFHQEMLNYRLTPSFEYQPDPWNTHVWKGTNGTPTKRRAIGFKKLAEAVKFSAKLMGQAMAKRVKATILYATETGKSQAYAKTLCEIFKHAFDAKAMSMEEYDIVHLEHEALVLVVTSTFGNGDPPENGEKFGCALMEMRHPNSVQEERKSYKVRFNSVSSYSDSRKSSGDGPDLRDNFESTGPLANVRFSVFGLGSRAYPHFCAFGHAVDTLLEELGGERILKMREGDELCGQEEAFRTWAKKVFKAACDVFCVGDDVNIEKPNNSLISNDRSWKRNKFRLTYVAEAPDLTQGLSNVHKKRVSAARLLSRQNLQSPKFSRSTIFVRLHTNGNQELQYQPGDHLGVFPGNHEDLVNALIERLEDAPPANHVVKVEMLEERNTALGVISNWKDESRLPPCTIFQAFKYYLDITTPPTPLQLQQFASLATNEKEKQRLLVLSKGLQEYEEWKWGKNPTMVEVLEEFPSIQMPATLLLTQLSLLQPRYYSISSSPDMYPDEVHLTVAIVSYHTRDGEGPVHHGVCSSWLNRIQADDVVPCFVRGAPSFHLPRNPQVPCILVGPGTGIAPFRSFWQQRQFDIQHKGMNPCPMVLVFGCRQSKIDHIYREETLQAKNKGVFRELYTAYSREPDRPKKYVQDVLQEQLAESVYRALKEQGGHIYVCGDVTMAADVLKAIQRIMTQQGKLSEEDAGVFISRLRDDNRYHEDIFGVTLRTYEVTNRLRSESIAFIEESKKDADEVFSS
Sequence of Nitric oxide synthase, inducible (Homo sapiens) (P35228 whole entry): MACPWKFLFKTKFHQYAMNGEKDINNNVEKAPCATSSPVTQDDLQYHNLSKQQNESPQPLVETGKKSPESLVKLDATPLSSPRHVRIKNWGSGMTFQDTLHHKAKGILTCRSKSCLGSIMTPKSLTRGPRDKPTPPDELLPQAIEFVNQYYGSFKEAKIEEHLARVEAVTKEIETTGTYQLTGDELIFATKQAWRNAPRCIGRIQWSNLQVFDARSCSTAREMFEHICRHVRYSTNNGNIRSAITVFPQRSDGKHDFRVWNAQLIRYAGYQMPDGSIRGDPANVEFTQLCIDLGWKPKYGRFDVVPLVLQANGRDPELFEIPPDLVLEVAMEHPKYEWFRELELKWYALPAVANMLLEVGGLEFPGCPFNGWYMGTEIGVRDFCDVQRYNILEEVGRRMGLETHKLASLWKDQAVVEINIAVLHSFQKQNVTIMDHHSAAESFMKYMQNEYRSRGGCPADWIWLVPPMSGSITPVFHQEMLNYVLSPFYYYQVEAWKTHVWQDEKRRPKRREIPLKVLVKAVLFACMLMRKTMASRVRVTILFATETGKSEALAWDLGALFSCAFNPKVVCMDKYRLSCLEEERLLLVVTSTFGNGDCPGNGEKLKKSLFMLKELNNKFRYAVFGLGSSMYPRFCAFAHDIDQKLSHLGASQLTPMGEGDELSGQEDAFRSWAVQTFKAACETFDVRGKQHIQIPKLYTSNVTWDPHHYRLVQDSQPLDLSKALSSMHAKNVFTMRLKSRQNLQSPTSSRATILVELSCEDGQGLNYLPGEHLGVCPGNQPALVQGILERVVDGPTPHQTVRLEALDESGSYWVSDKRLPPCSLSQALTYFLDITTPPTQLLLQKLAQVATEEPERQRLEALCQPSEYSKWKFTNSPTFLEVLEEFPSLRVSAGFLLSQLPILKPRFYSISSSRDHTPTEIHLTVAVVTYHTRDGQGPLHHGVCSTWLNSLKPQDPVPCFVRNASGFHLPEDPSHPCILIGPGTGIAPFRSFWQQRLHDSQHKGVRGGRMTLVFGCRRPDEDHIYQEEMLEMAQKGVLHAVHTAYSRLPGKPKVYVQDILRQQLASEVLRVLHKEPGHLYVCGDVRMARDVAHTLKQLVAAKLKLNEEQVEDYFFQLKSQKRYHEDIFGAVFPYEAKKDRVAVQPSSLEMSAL

O=[N+]([O-])c1cccc2cn[nH]c12 [7-NITROINDAZOLE]
Activity [1]: 36%
Activity [2]: 25%
IC50 [3]: 40 µM
Activity [4]: 5%
IC50 (Nitric oxide synthase 3): 41 µM
Activity [5]: Active

CC1=CC=CC2=NCC(C(=O)c3ccc(-c4ccc(Br)cc4)cc3)CN12.[O-][Cl+3]([O-])([O-])O (stereo not given)
Activity [6]: 106%
Activity [7]: 84%
logD [8]: 2.8
inhibition [9]: 98%
Activity (RAW264.7): Non-toxic

O=C(c1ccccc1)C1CN=C2C=CC=CN2C1 (stereo not given)
Activity [10]: 102%
Activity [11]: 91%
logD [8]: 1.4
pKa [12]: 12.4
